Here are results for one compound from ChEMBL document CHEMBL4376807, “Hydroxamic Acid Derivatives of β-Carboline/Hydroxycinnamic Acid Hybrids Inducing Apoptosis and Autophagy through the PI3K/Akt/mTOR Pathways” (J Nat Prod, 2019).

Assay [1] concerns Bel-7402. Kind of assay: Induction of autophagy in human Bel7402 cells assessed as downregulation of LC3-I level at 1 to 5 uM after 24 to 72 hrs by Western blot analysis. Type of assay: functional, cell-based. In outline:
(§1)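 Bel7402 cells (1.5 × 10^5/mL) exposed to compound at indicated doses, or vehicle, for 24 or 72 h. Lysates (0.05 mg/lane) separated on 12% SDS-PAGE, blotted to nitrocellulose, blocked in 5% milk. Probed with anti-LC3, anti-p62 and anti-beclin-1, HRP secondary, chemiluminescent detection. Levels quantified relative to β-actin; three separate assays, mean ± SD.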

In assay [2] the test system is Bel-7402. Kind of assay: Induction of apoptosis in human Bel7402 cells assessed as increase in cleaved caspase-3 level at 5 uM after 72 hrs by Western blot analysis. Type of assay: functional, cell-based. In outline: (§2)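 Subconfluent Bel7402 cells (1.5 × 10^5/mL) exposed to vehicle or compound for 72 h, then lysed. Lysates (0.05 mg/lane) run on 12% SDS-PAGE, transferred to nitrocellulose, blocked in 5% nonfat milk. Probed for Bax, Bcl-2, cleaved caspase-3 and cleaved PARP, with HRP secondary and chemiluminescence. Levels normalized to β-actin; three separate assays, mean ± SD.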

The test system of assay [3] is HepG2. Kind of assay: Antiproliferative activity against human HepG2 cells after 72 hrs by MTT assay. As to conditions: HepG2, 72 h. Type of assay: functional, cell-based.
Assay [4] has as its system Bel-7402. Description: Induction of apoptosis in human Bel7402 cells assessed as increase in cleaved caspase-3 level at 1 uM after 72 hrs by Western blot analysis. Type of assay: functional, cell-based. In outline:
as §2

Assay [5] concerns Bel-7402. Description: Induction of apoptosis in human Bel7402 cells assessed as decrease in Bcl-2 expression after 72 hrs by Western blot analysis. The format is functional, cell-based. The method in brief:
as §2

The subject of assay [6] is Bel-7402. Description: Induction of apoptosis in human Bel7402 cells assessed as increase in cleaved PARP level at 1 uM after 72 hrs by Western blot analysis. Type of assay: functional, cell-based. The method in brief: as §2
Assay [7] has as its system Bel-7402. Kind of assay: Induction of autophagy in human Bel7402 cells assessed as upregulation of LC3-2 level at 5 uM after 24 to 72 hrs by Western blot analysis. The format is functional, cell-based. The method in brief: as §1
Assay [8] has as its system Huh-7. Kind of assay: Antiproliferative activity against human HuH7 cells after 72 hrs by MTT assay. Type of assay: functional, cell-based. Conditions: Huh-7, 72 h.
For assay [9], the system named is Bel-7402. Description: Induction of autophagy in human Bel7402 cells assessed as downregulation of p62 level at 1 to 5 uM after 24 to 72 hrs by Western blot analysis. Type of assay: functional, cell-based. The method in brief: as §1
Assay [10] has as its system Bel-7402. Kind of assay: Induction of apoptosis in human Bel7402 cells assessed as increase in cleaved PARP level at 5 uM after 72 hrs by Western blot analysis. The format is functional, cell-based. In outline:
as §2

The target of assay [11] is Histone deacetylase 1 (Homo sapiens, UniProt Q13547). Kind of assay: Inhibition of HDAC1 (unknown origin) using Boc-Lys (Ac)-AMC as substrate incubated for 60 mins by fluorimetric assay.
Histone deacetylase 1, sequence (Q13547 whole entry): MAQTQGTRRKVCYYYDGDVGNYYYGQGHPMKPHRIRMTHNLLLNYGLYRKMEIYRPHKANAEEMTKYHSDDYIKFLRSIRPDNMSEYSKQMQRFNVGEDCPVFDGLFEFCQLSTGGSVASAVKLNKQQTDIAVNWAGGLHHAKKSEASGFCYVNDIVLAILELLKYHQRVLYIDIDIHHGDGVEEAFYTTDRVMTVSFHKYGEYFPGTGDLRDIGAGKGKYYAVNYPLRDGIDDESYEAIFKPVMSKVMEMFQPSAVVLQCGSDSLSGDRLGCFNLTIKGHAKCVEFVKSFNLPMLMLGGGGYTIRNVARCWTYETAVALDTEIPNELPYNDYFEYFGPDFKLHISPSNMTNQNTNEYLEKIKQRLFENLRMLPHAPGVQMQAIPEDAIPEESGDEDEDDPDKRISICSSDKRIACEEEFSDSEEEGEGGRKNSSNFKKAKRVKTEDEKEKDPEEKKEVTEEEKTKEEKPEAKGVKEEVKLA
For assay [12], the system named is Bel-7402. Kind of assay: Induction of apoptosis in human Bel7402 cells assessed as increase in Bax expression after 72 hrs by Western blot analysis. The format is functional, cell-based. The method in brief: as §2
Assay [13] deals with L02. Kind of assay: Cytotoxicity against human LO2 cells after 72 hrs by MTT assay. Conditions: L02, 72 h. Type of assay: functional, cell-based. In outline:
(§3)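 Cells grown in DMEM with 10% heat-inactivated FBS, penicillin/streptomycin, 37 °C, 5% CO2. Seeded at 10^4 cells/mL overnight, then exposed to a range of compound concentrations for 72 h; 0.1% DMSO negative control. MTT (5 mg/mL stock) added, absorbance read at 570 nm; percent inhibition from three independent experiments, mean ± SD.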

Assay [14] can be described thus: Inhibition of PI3K/AKT/mTOR signaling in human Bel7402 cells assessed as reduction in mTOR phosphorylation after 24 to 72 hrs by Western blot analysis. The format is cell-based. The method in brief: (§4)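 Bel7402 cells (1.5 × 10^5/mL) exposed to compound at 1.0 and 2.5 μM for 24 or 72 h. Lysates (0.05 mg/lane) separated on 12% SDS-PAGE and blotted to nitrocellulose. Probed for total Akt, phospho-Akt (Ser473), total mTOR and phospho-mTOR, HRP secondary, chemiluminescent detection. Quantified from three separate assays, mean ± SD.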

The subject of assay [15] is Bel-7402. Kind of assay: Induction of apoptosis in human Bel7402 cells assessed as annexin-V positive cells at 5 uM after 72 hrs by Annexin-V/PI staining based flow cytometry relative to control. The format is functional. In outline: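 Bel7402 cells (10 000) cultured overnight, then exposed to compound at 1.0 or 5.0 μM, or vehicle, for 72 h. Harvested, stained with annexin-V APC and 7-AAD for 15 min. Apoptotic percentage measured by flow cytometry (APC ex 633/em 660 nm; 7-AAD ex 488/em 647 nm). Three separate assays, mean ± SD.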

Assay [16] can be described thus: Inhibition of PI3K/AKT/mTOR signaling in human Bel7402 cells assessed as reduction in AKT phosphorylation after 24 to 72 hrs by Western blot analysis. The format is cell-based. The method in brief:
as §4

Assay [17] has as its system Bel-7402. Description: Induction of autophagy in human Bel7402 cells assessed as accumulation of autophagic vacuoles at 5 uM after 24 hrs by acridine orange staining based fluorescence microscopic method. The format is functional, cell-based. The method in brief:
(§5)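 Bel7402 cells (10 000) cultured overnight, then exposed to compound at 1.0 or 5.0 μM, or vehicle. Stained with 1 mg/mL acridine orange for 15−20 min, then dye removed. Red versus green fluorescence viewed by fluorescence microscopy at 400×. Representative images from three independent experiments.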

For assay [18], the system named is Bel-7402. Kind of assay: Induction of autophagy in human Bel7402 cells assessed as upregulation of LC3-2 level at 1 uM after 24 to 72 hrs by Western blot analysis. The format is functional, cell-based. The method in brief: as §1
In assay [19] the test system is Bel7402/5-FU. Description: Antiproliferative activity against human Bel7402/5-FU cells at 0.2 to 5 uM after 72 hrs by MTT assay. Type of assay: functional, cell-based. In outline:
as §3

The test system of assay [20] is Bel-7402. Description: Induction of autophagy in human Bel7402 cells assessed as accumulation of autophagic vacuoles at 1 uM after 24 hrs by acridine orange staining based fluorescence microscopic method. Type of assay: functional, cell-based. In outline:
as §5

Assay [21] has as its target T1, Histone deacetylase (Homo sapiens) (UniProt Q13547+O15379+Q9UBN7+Q92769+Q9UQL6+Q8WUI4+Q9BY41+Q96DB2+P56524+Q9UKV0+Q969S8). Description: Inhibition of HDAC in human Bel7402 cells assessed as increase in acetylated alpha-tubulin expression incubated for 72 hrs by Western blot analysis. The format is cell-based. In outline:
(§6)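 Bel7402 cells exposed to vehicle or compound (1.0 and 3.0 μM) for 72 h, with SAHA 5.0 μM as reference. Lysates (0.05 mg/lane) run on 12% SDS-PAGE and transferred to nitrocellulose. Probed with anti-acetyl-H3 and anti-acetyl-α-tubulin, HRP secondary, chemiluminescence. Quantified from three separate assays, mean ± SD.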

Assay [22] is filed under the species Homo sapiens. Description: Selectivity ratio of IC50 for human HDAC3 to IC50 for human HDAC6. The method in brief:
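Recombinant human HDAC1, 3, 6 and 8 (fluorimetric kit) incubated with compound over a range of concentrations and Boc-Lys(Ac)-AMC substrate at 37 °C for 60 min. Reaction quenched with lysine developer; after 30 min, fluorescence read at ex 355/em 460 nm. Inhibition taken relative to control and IC50 fitted; ratios built from these IC50s.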

The target in assay [23] is T1, Histone deacetylase (Homo sapiens). Kind of assay: Inhibition of HDAC in human Bel7402 cells assessed as increase in acetylated histone h3 expression incubated for 72 hrs by Western blot analysis. The format is cell-based. In outline:
as §6

SMILES strings stand for the structures. Active and inactive are the calls of the source. The calls are words filed in the database; no cut-off is given here.

Regarding `COc1ccc(-c2nc(NCCCOc3ccc(/C=C/C(=O)NO)cc3OC)cc3c2[nH]c2ccccc23)cc1`, the result in assay [1], in assay [2], in assay [4], in assay [6], in assay [7] and in assay [9] was Active. Further, the outcome in [10], in [17], in assay [18], in assay [19] and in assay [20] was Active. Further, the IC50 was 1400 nM in assay [3], 1100 nM in assay [8], 27 nM in assay [11] and above 25 µM in assay [13]. Also, the results for the Activity entry in assay [5], in assay [12] and in assay [15] were “Dose-dependent effect”, “Dose-dependent effect” and 73.8%, respectively. Also, the inhibition result in [14], in assay [16], in assay [21] and in [23] was “Dose-dependent effect” each time. Moreover, the Ratio IC50 in [22] lay within 7 to 11.
